# Source: ChEMBL document CHEMBL5303300, “EUbOPEN Chemogenomics Library - Multiplex” (2023)
# Values joined by “and” are separate entries in the source; they are usually repeats but may differ in a detail not shown here. Identical values can stand only once.
# Experiments:
# Format in all cases: toxicity, cell-based
# Fibroblast = assay: Multiplex assay against human fibroblast; details: number of replicates 2
# Summary of the method: (§1)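 Values for tubulin, mitochondrial-mass and membrane-permeability phenotypes are per cents of cells with healthy nuclei. These cells were identified by CellPathfinder machine-learning gating of live cells that had been stained at seeding with Hoechst33342, BioTracker Green Microtubule Cytoskeleton Dye, MitoTracker Red and Annexin V Alexa Fluor 680 and imaged on a CQ1 microscope at 37°C and 5% CO2 after compound addition. The gating first set Hoechst high-intensity objects apart from normal cells, then split normal cells into healthy, pyknosed or fragmented nuclei, and pyknosed cells into mitotic or apoptotic.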
# HEK-293T = assay: Multiplex assay against HEK293T; details: human, number of replicates 2; summary of the method: as §1
# U2OS = assay: Multiplex assay against U2OS; details: human, number of replicates 2; summary of the method: as §1
# [1] = 12 h, 1 µM, compound concentration 1 uM
# [2] = 12 h, 10 µM, compound concentration 10 uM
# [3] = 24 h, 1 µM, compound concentration 1 uM
# [4] = 24 h, 10 µM, compound concentration 10 uM
# [5] = 48 h, 1 µM, compound concentration 1 uM
# [6] = 48 h, 10 µM, compound concentration 10 uM
smiles,measurement,setting,value
Cc1c(C(=O)Nc2ccc(N3C[C@@H](C)O[C@@H](C)C3)nc2)cccc1-c1ccc(OC(F)(F)F)cc1 [SONIDEGIB],Population Apoptotic (%),Fibroblast; [1],46% and 32%
same,Population Fragmented Nuclei (%),Fibroblast; [1],13% and 9%
same,Population Healthy Nuclei (%),Fibroblast; [1],64% and 70%
same,Population Hoechst High Intensity Objects (%),Fibroblast; [1],0%
same,Population Membrane Permeable-Phenotype (%),Fibroblast; [1],5%
same,Population Mitochondria Different-Phenotype (%),Fibroblast; [1],0% and 1%
same,Population Mitotic Cells (%),Fibroblast; [1],53% and 67%
same,Population Normal (%),Fibroblast; [1],100%
same,Population Pyknosed Nuclei (%),Fibroblast; [1],22% and 20%
same,Population Tubulin-Different-Phenotype (%),Fibroblast; [1],16% and 10%
same,Total Cell Count,Fibroblast; [1],193 and 230
same,Population Apoptotic (%),Fibroblast; [2],55% and 38%
same,Population Fragmented Nuclei (%),Fibroblast; [2],8% and 9%
same,Population Healthy Nuclei (%),Fibroblast; [2],83% and 80%
same,Population Hoechst High Intensity Objects (%),Fibroblast; [2],0%
same,Population Membrane Permeable-Phenotype (%),Fibroblast; [2],1% and 0%
same,Population Mitochondria Different-Phenotype (%),Fibroblast; [2],1% and 0%
same,Population Mitotic Cells (%),Fibroblast; [2],44% and 61%
same,Population Normal (%),Fibroblast; [2],100%
same,Population Pyknosed Nuclei (%),Fibroblast; [2],7% and 10%
same,Population Tubulin-Different-Phenotype (%),Fibroblast; [2],1% and 7%
same,Total Cell Count,Fibroblast; [2],117 and 128
same,Population Apoptotic (%),Fibroblast; [3],53% and 52%
same,Population Fragmented Nuclei (%),Fibroblast; [3],15% and 12%
same,Population Healthy Nuclei (%),Fibroblast; [3],60% and 69%
same,Population Hoechst High Intensity Objects (%),Fibroblast; [3],0%
same,Population Membrane Permeable-Phenotype (%),Fibroblast; [3],3%
same,Population Mitochondria Different-Phenotype (%),Fibroblast; [3],1% and 0%
same,Population Mitotic Cells (%),Fibroblast; [3],46% and 47%
same,Population Normal (%),Fibroblast; [3],100%
same,Population Pyknosed Nuclei (%),Fibroblast; [3],24% and 17%
same,Population Tubulin-Different-Phenotype (%),Fibroblast; [3],10% and 7%
same,Total Cell Count,Fibroblast; [3],179 and 224
same,Population Apoptotic (%),Fibroblast; [4],53% and 57%
same,Population Fragmented Nuclei (%),Fibroblast; [4],15% and 16%
same,Population Healthy Nuclei (%),Fibroblast; [4],73% and 70%
same,Population Hoechst High Intensity Objects (%),Fibroblast; [4],0%
same,Population Membrane Permeable-Phenotype (%),Fibroblast; [4],4% and 5%
same,Population Mitochondria Different-Phenotype (%),Fibroblast; [4],0% and 2%
same,Population Mitotic Cells (%),Fibroblast; [4],46% and 42%
same,Population Normal (%),Fibroblast; [4],100%
same,Population Pyknosed Nuclei (%),Fibroblast; [4],10% and 13%
same,Population Tubulin-Different-Phenotype (%),Fibroblast; [4],4% and 8%
same,Total Cell Count,Fibroblast; [4],123 and 141
same,Population Apoptotic (%),Fibroblast; [5],63% and 45%
same,Population Fragmented Nuclei (%),Fibroblast; [5],16% and 12%
same,Population Healthy Nuclei (%),Fibroblast; [5],65% and 72%
same,Population Hoechst High Intensity Objects (%),Fibroblast; [5],0%
same,Population Membrane Permeable-Phenotype (%),Fibroblast; [5],1% and 5%
same,Population Mitochondria Different-Phenotype (%),Fibroblast; [5],0%
same,Population Mitotic Cells (%),Fibroblast; [5],36% and 54%
same,Population Normal (%),Fibroblast; [5],100%
same,Population Pyknosed Nuclei (%),Fibroblast; [5],18% and 15%
same,Population Tubulin-Different-Phenotype (%),Fibroblast; [5],9% and 3%
same,Total Cell Count,Fibroblast; [5],162 and 218
same,Population Apoptotic (%),Fibroblast; [6],57% and 66%
same,Population Fragmented Nuclei (%),Fibroblast; [6],13% and 18%
same,Population Healthy Nuclei (%),Fibroblast; [6],75% and 59%
same,Population Hoechst High Intensity Objects (%),Fibroblast; [6],0%
same,Population Membrane Permeable-Phenotype (%),Fibroblast; [6],4% and 6%
same,Population Mitochondria Different-Phenotype (%),Fibroblast; [6],0% and 1%
same,Population Mitotic Cells (%),Fibroblast; [6],42% and 33%
same,Population Normal (%),Fibroblast; [6],100%
same,Population Pyknosed Nuclei (%),Fibroblast; [6],10% and 21%
same,Population Tubulin-Different-Phenotype (%),Fibroblast; [6],3% and 6%
same,Total Cell Count,Fibroblast; [6],128 and 138
same,Population Apoptotic (%),HEK-293T; [1],36% and 33%
same,Population Fragmented Nuclei (%),HEK-293T; [1],3%
same,Population Healthy Nuclei (%),HEK-293T; [1],85% and 86%
same,Population Hoechst High Intensity Objects (%),HEK-293T; [1],3% and 6%
same,Population Membrane Permeable-Phenotype (%),HEK-293T; [1],3%
same,Population Mitochondria Different-Phenotype (%),HEK-293T; [1],12%
same,Population Mitotic Cells (%),HEK-293T; [1],63% and 66%
same,Population Normal (%),HEK-293T; [1],96% and 93%
same,Population Pyknosed Nuclei (%),HEK-293T; [1],11% and 9%
same,Population Tubulin-Different-Phenotype (%),HEK-293T; [1],43% and 46%
same,Total Cell Count,HEK-293T; [1],668 and 769
same,Population Apoptotic (%),HEK-293T; [2],55% and 57%
same,Population Fragmented Nuclei (%),HEK-293T; [2],3% and 4%
same,Population Healthy Nuclei (%),HEK-293T; [2],84% and 85%
same,Population Hoechst High Intensity Objects (%),HEK-293T; [2],7% and 10%
same,Population Membrane Permeable-Phenotype (%),HEK-293T; [2],3% and 1%
same,Population Mitochondria Different-Phenotype (%),HEK-293T; [2],18% and 15%
same,Population Mitotic Cells (%),HEK-293T; [2],44% and 42%
same,Population Normal (%),HEK-293T; [2],92% and 89%
same,Population Pyknosed Nuclei (%),HEK-293T; [2],11% and 10%
same,Population Tubulin-Different-Phenotype (%),HEK-293T; [2],56% and 45%
same,Total Cell Count,HEK-293T; [2],652 and 496
same,Population Apoptotic (%),HEK-293T; [3],39% and 27%
same,Population Fragmented Nuclei (%),HEK-293T; [3],3% and 4%
same,Population Healthy Nuclei (%),HEK-293T; [3],90% and 89%
same,Population Hoechst High Intensity Objects (%),HEK-293T; [3],6% and 7%
same,Population Membrane Permeable-Phenotype (%),HEK-293T; [3],3% and 2%
same,Population Mitochondria Different-Phenotype (%),HEK-293T; [3],5% and 3%
same,Population Mitotic Cells (%),HEK-293T; [3],60% and 72%
same,Population Normal (%),HEK-293T; [3],93% and 92%
same,Population Pyknosed Nuclei (%),HEK-293T; [3],6% and 5%
same,Population Tubulin-Different-Phenotype (%),HEK-293T; [3],30% and 33%
same,Total Cell Count,HEK-293T; [3],984 and 1195
same,Population Apoptotic (%),HEK-293T; [4],53% and 55%
same,Population Fragmented Nuclei (%),HEK-293T; [4],6% and 7%
same,Population Healthy Nuclei (%),HEK-293T; [4],83%
same,Population Hoechst High Intensity Objects (%),HEK-293T; [4],6% and 8%
same,Population Membrane Permeable-Phenotype (%),HEK-293T; [4],3%
same,Population Mitochondria Different-Phenotype (%),HEK-293T; [4],5%
same,Population Mitotic Cells (%),HEK-293T; [4],46% and 45%
same,Population Normal (%),HEK-293T; [4],93% and 91%
same,Population Pyknosed Nuclei (%),HEK-293T; [4],9%
same,Population Tubulin-Different-Phenotype (%),HEK-293T; [4],30% and 28%
same,Total Cell Count,HEK-293T; [4],975 and 681
same,Population Apoptotic (%),HEK-293T; [5],17% and 12%
same,Population Fragmented Nuclei (%),HEK-293T; [5],12%
same,Population Healthy Nuclei (%),HEK-293T; [5],84%
same,Population Hoechst High Intensity Objects (%),HEK-293T; [5],7% and 10%
same,Population Membrane Permeable-Phenotype (%),HEK-293T; [5],5% and 4%
same,Population Mitochondria Different-Phenotype (%),HEK-293T; [5],0%
same,Population Mitotic Cells (%),HEK-293T; [5],82% and 87%
same,Population Normal (%),HEK-293T; [5],92% and 89%
same,Population Pyknosed Nuclei (%),HEK-293T; [5],3%
same,Population Tubulin-Different-Phenotype (%),HEK-293T; [5],12% and 15%
same,Total Cell Count,HEK-293T; [5],2699 and 2880
same,Population Apoptotic (%),HEK-293T; [6],14% and 19%
same,Population Fragmented Nuclei (%),HEK-293T; [6],13% and 10%
same,Population Healthy Nuclei (%),HEK-293T; [6],83% and 86%
same,Population Hoechst High Intensity Objects (%),HEK-293T; [6],8% and 7%
same,Population Membrane Permeable-Phenotype (%),HEK-293T; [6],4% and 5%
same,Population Mitochondria Different-Phenotype (%),HEK-293T; [6],0%
same,Population Mitotic Cells (%),HEK-293T; [6],85% and 80%
same,Population Normal (%),HEK-293T; [6],91% and 92%
same,Population Pyknosed Nuclei (%),HEK-293T; [6],2% and 3%
same,Population Tubulin-Different-Phenotype (%),HEK-293T; [6],12% and 8%
same,Total Cell Count,HEK-293T; [6],2536 and 1733
same,Population Apoptotic (%),U2OS; [1],66% and 51%
same,Population Healthy Nuclei (%),U2OS; [1],60% and 79%
same,Population Hoechst High Intensity Objects (%),U2OS; [1],0%
same,Population Membrane Permeable-Phenotype (%),U2OS; [1],4% and 1%
same,Population Mitochondria Different-Phenotype (%),U2OS; [1],0%
same,Population Mitotic Cells (%),U2OS; [1],33% and 48%
same,Population Normal (%),U2OS; [1],100%
same,Population Pyknosed Nuclei (%),U2OS; [1],7% and 13%
same,Population Tubulin-Different-Phenotype (%),U2OS; [1],56% and 90%
same,Population Healthy Nuclei (%),U2OS; [2],61% and 85%
same,Population Hoechst High Intensity Objects (%),U2OS; [2],0%
same,Population Membrane Permeable-Phenotype (%),U2OS; [2],0% and 1%
same,Population Mitochondria Different-Phenotype (%),U2OS; [2],0%
same,Population Mitotic Cells (%),U2OS; [2],100% and 54%
same,Population Normal (%),U2OS; [2],100%
same,Population Pyknosed Nuclei (%),U2OS; [2],11%
same,Population Tubulin-Different-Phenotype (%),U2OS; [2],57% and 90%
same,Population Apoptotic (%),U2OS; [3],50% and 66%
same,Population Healthy Nuclei (%),U2OS; [3],68% and 85%
same,Population Hoechst High Intensity Objects (%),U2OS; [3],0%
same,Population Membrane Permeable-Phenotype (%),U2OS; [3],0% and 2%
same,Population Mitochondria Different-Phenotype (%),U2OS; [3],0%
same,Population Mitotic Cells (%),U2OS; [3],50% and 33%
same,Population Normal (%),U2OS; [3],100% and 99%
same,Population Pyknosed Nuclei (%),U2OS; [3],4% and 9%
same,Population Tubulin-Different-Phenotype (%),U2OS; [3],64% and 88%
same,Population Apoptotic (%),U2OS; [4],50% and 63%
same,Population Healthy Nuclei (%),U2OS; [4],61% and 90%
same,Population Hoechst High Intensity Objects (%),U2OS; [4],0%
same,Population Membrane Permeable-Phenotype (%),U2OS; [4],4% and 1%
same,Population Mitochondria Different-Phenotype (%),U2OS; [4],0%
same,Population Mitotic Cells (%),U2OS; [4],50% and 36%
same,Population Normal (%),U2OS; [4],100%
same,Population Pyknosed Nuclei (%),U2OS; [4],10% and 7%
same,Population Tubulin-Different-Phenotype (%),U2OS; [4],75% and 90%
same,Population Apoptotic (%),U2OS; [5],33% and 54%
same,Population Healthy Nuclei (%),U2OS; [5],60% and 89%
same,Population Hoechst High Intensity Objects (%),U2OS; [5],0%
same,Population Membrane Permeable-Phenotype (%),U2OS; [5],6% and 1%
same,Population Mitochondria Different-Phenotype (%),U2OS; [5],0%
same,Population Mitotic Cells (%),U2OS; [5],66% and 45%
same,Population Normal (%),U2OS; [5],100%
same,Population Pyknosed Nuclei (%),U2OS; [5],5% and 7%
same,Population Tubulin-Different-Phenotype (%),U2OS; [5],70% and 89%
same,Population Apoptotic (%),U2OS; [6],42% and 46%
same,Population Healthy Nuclei (%),U2OS; [6],71% and 91%
same,Population Hoechst High Intensity Objects (%),U2OS; [6],0%
same,Population Membrane Permeable-Phenotype (%),U2OS; [6],0% and 1%
same,Population Mitochondria Different-Phenotype (%),U2OS; [6],0%
same,Population Mitotic Cells (%),U2OS; [6],57% and 53%
same,Population Normal (%),U2OS; [6],100%
same,Population Pyknosed Nuclei (%),U2OS; [6],8% and 6%
same,Population Tubulin-Different-Phenotype (%),U2OS; [6],74% and 89%
